# High-throughput results deposited in PubChem by several laboratories.
# Wee1 stabilizer = inhibitors of human Wee1 degradation | HeLa Luc-Wee1K328M stability, luciferase luminescence; 100% = proteasome inhibitor MG132 effect | reporter increase, % at 5 µM | 1.2% of 220,000 active | AID 1321;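 active means activation above the mean of all tested compounds plus 3 SD, set per screening run, cut at about 8.8% in these data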;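 further: cells exposed to compound for 20 h before luminescence read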
# Target sequence (P30291 whole entry K328M): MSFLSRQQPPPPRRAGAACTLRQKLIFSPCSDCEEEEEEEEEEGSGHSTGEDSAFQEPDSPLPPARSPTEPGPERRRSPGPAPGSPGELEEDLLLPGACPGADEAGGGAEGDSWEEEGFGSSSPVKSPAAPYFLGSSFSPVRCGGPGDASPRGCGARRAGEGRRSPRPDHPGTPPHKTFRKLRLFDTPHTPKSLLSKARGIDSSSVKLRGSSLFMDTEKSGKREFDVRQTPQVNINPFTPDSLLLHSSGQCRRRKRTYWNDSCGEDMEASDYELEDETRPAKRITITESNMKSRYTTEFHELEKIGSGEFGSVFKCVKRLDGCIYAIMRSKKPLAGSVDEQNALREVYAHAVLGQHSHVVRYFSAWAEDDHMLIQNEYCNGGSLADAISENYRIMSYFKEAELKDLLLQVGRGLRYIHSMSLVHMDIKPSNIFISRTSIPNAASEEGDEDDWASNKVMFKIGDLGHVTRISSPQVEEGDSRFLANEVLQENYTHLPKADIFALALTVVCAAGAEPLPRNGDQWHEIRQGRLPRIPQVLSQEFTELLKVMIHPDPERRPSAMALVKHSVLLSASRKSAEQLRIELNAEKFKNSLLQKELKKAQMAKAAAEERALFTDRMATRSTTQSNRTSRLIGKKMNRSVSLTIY
# Runt-SMMHC FRET = inhibitors of human RUNX1 Runt domain binding to CBFb-SMMHC; Q01196+Q13951; Cerulean-Runt/Venus-CBFb-SMMHC FRET ratio 530/480, 1 h; inhibition, % at 20 µM; 0.74% of 220,000 active;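 active means mean inhibition across duplicate retests at 20 µM reaching about 50%, limit read from the data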;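 further: inhibitors lower the FRET ratio by blocking Runt binding to CBFb-SMMHC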
# RanGTP-Imp inh = inhibitors of RanGTP-importin-beta interaction, primary screen, biochemical, FRET, CFP-Ran, YFP-importin-beta, homogeneous; cell-free CFP-Ran/YFP-importin-beta FRET ratio; inhibition, % (no concentration beside the values); 1.1% of 300,000 active; AID 2216;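 active means more than half of the replicate wells show a fall in the fluorescence ratio signal beyond about 16%, limit read from the data, passing the limit was not always enough; inconclusive means exactly half of the replicate wells pass the set limit; inactive means fewer than half of replicates pass the limit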
# Runt-CBFb FRET = blocks binding of human RUNX1 Runt domain to CBFb; inhibition, % at 20 µM; 0.46% of 220,000 active; AID 1496; Q01196+Q13951; Cerulean-Runt/Venus-CBFb FRET ratio 530/480, 1 h;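 active means inhibition over about 50% at 20 µM in the single-dose screen, limit read from the data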
#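 Assay system: Cerulean-Runt domain fusion protein, energy donor; Signal: fluorescence energy transfer, 422 nm excitation, 530/480 nm emission; Timing: 1 h compound exposure, room temperature; Control set: unlabeled CBFb; Medium: Tris buffer pH 7.5 with salts and BSA; Compound: single test concentration of 20 µM, 1% DMSO final; Probe or stimulus: Venus-CBFb 100 nM.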
# AI-2 QS mod = modulates the Vibrio harveyi AI-2 quorum sensing system; Vibrio harveyi JMH597 AI-2 luminescence/OD600 ratio, 9 h; stronger effect = lower value; strain lacks LuxN and CqsS sensors; 0 = neutral-control median; activity change, % at 7.5 µM; 0.4% of 300,000 active; AID 2094; in the data active means activity change below about -75%, passing the limit was not always enough; inconclusive means no clear call, values can overlap the other calls;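 further: luminescence divided by OD600 gain over 9 h not by final OD600 alone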
# proKLK7 act = activates the human kallikrein-7 zymogen | P49862 | purified proKLK7, EDANS-DABCYL substrate fluorescence; 100% is mature enzyme control, 0% vehicle | activation, % at 7 µM | 0.9% of 370,000 active | AID 652039;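 active means activation above the mean of all tested compounds plus 3 SD, computed per campaign excluding outliers beyond control limits, cut at about 13% in these data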
# Hits are given with their value; . = inactive; ? = inconclusive; / = no result shown. This is a sample that favours compounds with a hit; in the whole collection about 2.9% have one here.
SMILES,Wee1 stabilizer,Runt-SMMHC FRET,RanGTP-Imp inh,Runt-CBFb FRET,AI-2 QS mod,proKLK7 act
CCCCCCCCCCC[N+](C)(C)CC/C=C1/c2ccccc2Sc2ccc(Cl)cc21,/,/,.,/,-145,/
CC(c1nnc(SCC(=O)Nc2cccnc2Cl)n1Cc1ccccc1)N(C)C (configuration not stated),.,.,.,.,.,.
Cc1ccc2nc3c(cc(C#N)c(=O)n3CCN3CCOCC3)c(=O)n2c1,/,63.1,/,145.9,/,/
CCCN1CCc2c(sc(NC(=O)c3ccc(S(=O)(=O)N(C)c4ccccc4)cc3)c2C(N)=O)C1,/,/,?,/,.,/
Cc1ccc2nc(-c3ccccc3)c(CN3CCOCC3)n2c1,.,.,.,.,.,.
Nc1nc(N2CCOCC2)cc(=O)[nH]1,.,.,20,.,.,.
O=C(NC(=S)Nc1ccc(CN2CCCCC2)cc1)c1ccco1,.,.,.,.,.,.
CN(C)C=Nc1ncc2c([nH]c3ccccc32)c1C#N,.,.,.,.,.,.
CN1/C(=C\C(=O)c2cccc(S(=O)(=O)N3CCCCC3)c2)C(C)(C)c2ccccc21,.,.,21.4,.,.,.
Oc1c(Cl)cc(CN2CCCCC2)c2cccnc12,/,/,.,/,.,/
O=C(Nc1cccc(NC(=O)c2ccco2)c1)c1ccc([N+](=O)[O-])cc1,.,.,75,.,.,.
CC1Cc2cc(/C(O)=C3/C(=O)C(=O)N(CCN4CCOCC4)C3c3ccc(N(C)C)cc3)ccc2O1 (configuration not stated),/,/,30.0,/,.,.
COC(=O)[C@]12C[C@H](CC(=O)NCCCN3CCCC3=O)C(=O)N(Cc3cccc4ccccc34)C1=C[C@H](C1CCCC1)O[C@@H]2C,/,/,/,/,/,.
CCOCCCNC(=O)C1CCN(S(=O)(=O)CC)CC1,15,.,.,.,.,.
Cc1cccc(OC(=O)Nc2ccc(C(=O)O)c(O)c2)c1,/,/,/,/,/,.
CCCOc1ccccc1C1C(C(=O)OC)=CN(C(C)C)C=C1C(=O)OC,.,58,115,86,.,.
O=C1N=C(N2CCOCC2)S/C1=C/c1cc2c(cc1[N+](=O)[O-])OCO2,9.1,.,.,.,.,.
CCOC(=O)C1(C)CCN1C(=O)c1cc(F)ccc1C (configuration not stated),/,/,/,/,/,.
Cc1ccc(CN2CCN(CCCn3cccn3)CC2CCO)cc1 (configuration not stated),.,.,.,.,.,.
COc1ccc(Cn2c(NC(=O)c3ccccc3)nc(Cc3ccccc3)c2Cc2ccccc2)c(OC)c1,/,/,/,/,/,.
O=S(=O)(c1ccccc1)N1CCN(c2nnc(-c3ccccc3)c3ccccc23)CC1,9.5,.,.,.,.,.
C=CCOc1ccc(C2C(C#N)=C(N)N(Nc3ccccc3)C3=C2C(=O)CC(C)(C)C3)cc1OC (configuration not stated),.,94,.,.,.,.
Cn1cccc1/C=C1\SC(=S)N(NC(=O)c2ccccc2)C1=O,9.0,.,/,.,/,.
O=C(Nc1cscc1S(=O)(=O)c1ccccc1)c1ccccc1Cl,.,.,?,.,.,.
CN(C)c1c2ccccc2nc2c(F)c(F)c(F)c(F)c12,.,.,23,/,.,/
SMILES,Wee1 stabilizer,Runt-SMMHC FRET,RanGTP-Imp inh,Runt-CBFb FRET,AI-2 QS mod,proKLK7 act
CCCCNc1cc(NC(C)=O)cc2cc(OC)c(OC)cc12,.,.,21,.,.,.
Cc1ccc(S(=O)(=O)Nc2cc(Cl)c(O)c3ncccc23)cc1,/,/,.,/,-227,.
COc1cccc(C(=O)CSc2nnc(CNS(=O)(=O)c3ccc(C)cc3)n2C)c1,9.7,.,.,.,.,.
CCN(CC(=O)Nc1c(F)cccc1F)C(=O)CCSc1ccc(F)cc1,/,/,.,/,.,.
Cc1cc(N)ccc1-n1nc2ccccc2n1,/,/,.,/,.,.
CCCc1c(C)c(C#N)c2nc3ccccc3n2c1NCCCN1CCOCC1,.,54,.,.,.,.
COc1ccccc1-n1c(SCc2cc(=O)oc3cc(O)ccc23)nc2ccccc2c1=O,.,70,.,.,.,.
CN(C(=O)C(Cl)Cl)C1CC2C=CC1C2 (configuration not stated),11,.,.,.,.,.
CCOC(=O)/C=C/c1cnn(-c2ccccc2)c1,.,.,.,.,.,.
COC(=O)C1=C2SCC(=O)N2C(N)=C(C#N)C1,12,.,.,.,.,.
Cc1cc(N)nc(=O)n1C1CC(O)C(CO)O1 (configuration not stated),/,/,/,/,/,.
Cc1csc(SCC(=O)O)n1,.,.,.,114,.,.
COC(=O)C1=CN(CCCN2CCCC2=O)C=C(C(=O)OC)C1c1ccccc1C(F)(F)F,.,.,116,.,.,.
O=C(Nc1ccccc1O)c1csc2c1CCCC2,9.4,.,.,.,.,.
CCn1cc(CNC(=S)Nc2cccc3ccccc23)cn1,9.3,.,.,.,.,.
CCOC(=O)c1c(NS(=O)(=O)c2cccc(OC)c2)sc2c1CCC2,.,69,.,.,.,.
COc1cc(CCC(=O)Nc2cc(Cl)ccc2N2CCN(C)CC2)cc(OC)c1OC,9.2,.,.,.,.,.
COc1ccc(-c2c(C)oc3ccc(C)cc23)cc1,.,.,.,.,.,.
Cc1ccc(-c2nc3ccccc3n2C)o1,.,.,.,.,.,.
CCC(CC)c1nnc(NC(=O)C2=NNC(=O)CC2)s1,.,.,.,.,.,.
CC(C)c1ccc(NC2CCCN(C(=O)c3cnsn3)C2)cc1 (configuration not stated),/,/,.,/,.,.
CCCOC1CCCN(Cc2nc(-c3ccc(C(=O)OC)cc3)no2)C1 (configuration not stated),.,.,.,.,.,.
Cn1c(SCC(=O)Nc2ccc3c(c2)OCO3)nnc1C(F)(F)F,/,/,/,/,/,.
Cc1cc(NCCCN(C)C)n2nc(-c3cccs3)cc2n1,.,.,.,.,.,.
COCCCNC(=S)N1CCCN(c2nc3cc(C)c(C)cc3cc2C#N)CC1,.,.,56.6,.,.,.
COc1cc(OC)cc(C(=O)N[C@H](C(=O)OCC(N)=O)C(C)C)c1,.,.,.,.,.,.
O=C(O)c1cccc(N2C(=O)/C(=C/c3ccc(SCc4ccc(Cl)cc4)o3)SC2=S)c1,12,.,/,.,/,.
O=c1c2ccccc2sn1-c1ccc(F)cc1,/,/,/,/,/,.
CN1CCc2c(sc(NC(=O)c3ccco3)c2C(N)=O)C1,/,/,83,/,.,.
COC(=O)c1sccc1N/N=C/c1cccc(Oc2ccccc2)c1,.,.,.,.,.,.
